pIC50: −log10 of the molar value. *1 amine or outer side, *2 acyl side, *3 side chain or, on linkers, in order; H or OH if unused. Where a SMILES comes first, the peptide text is derived from it. Side-chain parts run from the residue outwards. [ ]: non-standard residue; d: D form. dPhe(4-NHCONH2) = NC(=O)Nc1ccc(C[C@@H](N)C(=O)O)cc1; dPhe(4-NH2) = Nc1ccc(C[C@@H](N)C(=O)O)cc1; dPhe(4-Cl) = N[C@H](Cc1ccc(Cl)cc1)C(=O)O; Phe(4-NH2) = Nc1ccc(C[C@H](N)C(=O)O)cc1; d2Nal = N[C@H](Cc1ccc2ccccc2c1)C(=O)O; Lys(iPr) = CC(C)NCCCC[C@H](N)C(=O)O; d3Pal = N[C@H](Cc1cccnc1)C(=O)O; CO = O=C([*:1])[*:2]
What was measured:
[1] = organism: Rattus norvegicus; test: Compound was tested for inhibition of Leutenizing hormone release at 72 hours (long duration) in castrated male rat assay; type: functional; design: concentration or dose not given beside the values
Method in brief: (§1)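 Male Sprague-Dawley rats (180-200 g), castrated under ether 10 days earlier, 5 per group. 50 µg/rat given sc in 100 µL 40 mM phosphate buffer with 0.1% BSA and 0.6% DMSO; acyline run as internal standard. Tail blood taken predose and at 24, 48, 72, 96 (sometimes 120) h; plasma LH by RIA. Duration classed by >80% LH inhibition at each time.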

[2] = target: T1, Gonadotropin-releasing hormone receptor (Homo sapiens, UniProt P30968); test: Antagonism of human GnHR receptor, determined in a reporter gene assay in HEK293 cells; type: functional, cell-based
T1 sequence (P30968 whole entry): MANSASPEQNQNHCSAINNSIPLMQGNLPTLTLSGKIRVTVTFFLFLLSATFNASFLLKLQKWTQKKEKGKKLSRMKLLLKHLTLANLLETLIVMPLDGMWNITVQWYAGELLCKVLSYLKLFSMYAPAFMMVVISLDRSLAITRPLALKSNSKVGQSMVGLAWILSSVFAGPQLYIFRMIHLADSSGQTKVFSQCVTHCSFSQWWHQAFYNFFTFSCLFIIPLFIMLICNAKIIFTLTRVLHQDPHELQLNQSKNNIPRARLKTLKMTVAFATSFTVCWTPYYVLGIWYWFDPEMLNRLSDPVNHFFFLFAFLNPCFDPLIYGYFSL
Method in brief: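 HEK293 cells stably expressing cloned human GnRH receptor plus luciferase reporter under LH alpha subunit promoter, plated 24 h before assay. Compound in 1% DMSO added 10 min at 37 °C, then GnRH at 3 nM final; 5 h incubation, luciferase luminescence read. Six concentrations in duplicate; blank-subtracted cps as % of GnRH control; mean of two determinations.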

[3] = target: T1, Gonadotropin-releasing hormone receptor; test: Competitive antagonism of GnRH-induced response in the reporter gene assay; type: functional; details: read-out: pA2 (converted)
Method in brief: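 Same HEK293 human GnRH receptor luciferase reporter cells. Seven-point GnRH curve (10 µM to 10 pM final) run in duplicate without or with four to five increasing compound concentrations (10 min preincubation, 37 °C), then 5 h and luminescence. GnRH EC50 at each level by four-parameter logistic fit, giving pA2; mean of two determinations in duplicate.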

[4] = organism: Rattus norvegicus; test: Compound was tested for inhibition of Leutenizing hormone release at 48 hours (intermediate duration) in castrated male rat assay; type: functional; design: concentration or dose not given beside the values; method in brief: as §1
[5] = organism: Rattus norvegicus; test: Compound was tested for inhibition of Leutenizing hormone release at 96 hours (very long duration) in castrated male rat assay; type: functional; design: concentration or dose not given beside the values; method in brief: as §1
[6] = organism: Rattus norvegicus; test: Compound was tested for histamine release at a concentration of 100 ug/mL; type: functional
Method in brief: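 Sprague-Dawley rat peritoneal mast cells, Percoll-purified, in heparinized balanced salt solution with albumin, pH 7.2. Cells exposed to compound or vehicle for 2 min at 37 °C. Supernatant histamine measured spectrofluorometrically after o-phthalaldehyde derivatization; pellets lysed for retained histamine. Reported as % of total histamine released, corrected for spontaneous release in vehicle.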

SMILES | Inhibition [1] [%] | pIC50 [2] | Kb [3] [nM] | further results
CC(=O)N[C@H](Cc1ccc2ccccc2c1)C(=O)N[C@H](Cc1ccc(Cl)cc1)C(=O)N[C@H](Cc1cccnc1)C(=O)N[C@@H](CO)C(=O)N[C@@H](Cc1ccc(NC(=O)[C@@H]2CC(=O)NC(=O)N2)cc1)C(=O)N[C@H](CCCNC(N)=O)C(=O)N[C@@H](CC(C)C)C(=O)N[C@@H](CCCCNC(C)C)C(=O)N1CCC[C@H]1C(=O)N[C@H](C)C(N)=O | >80 | – | – | –
CC(=O)Nc1ccc(C[C@@H](NC(=O)[C@H](Cc2ccc(NC(=O)[C@@H]3CNC(=O)N3)cc2)NC(=O)[C@H](CO)NC(=O)[C@@H](Cc2cccnc2)NC(=O)[C@@H](Cc2ccc(Cl)cc2)NC(=O)[C@@H](Cc2ccc3ccccc3c2)NC(C)=O)C(=O)N[C@@H](CC(C)C)C(=O)N[C@@H](CCCCNC(C)C)C(=O)N2CCC[C@H]2C(=O)N[C@H](C)C(N)=O)cc1 | >80 | 8.04 | 0.631 | –
CC(=O)Nc1ccc(C[C@H](NC(=O)[C@H](CO)NC(=O)[C@@H](Cc2cccnc2)NC(=O)[C@@H](Cc2ccc(Cl)cc2)NC(=O)[C@@H](Cc2ccc3ccccc3c2)NC(C)=O)C(=O)N[C@H](Cc2ccc(CNC(N)=O)cc2)C(=O)N[C@@H](CC(C)C)C(=O)N[C@@H](CCCCNC(C)C)C(=O)N2CCC[C@H]2C(=O)N[C@H](C)C(N)=O)cc1 | – | – | – | Inhibition [4]: >80%
CC(=O)N[C@H](Cc1ccc2ccccc2c1)C(=O)N[C@H](Cc1ccc(Cl)cc1)C(=O)N[C@H](Cc1cccnc1)C(=O)N[C@@H](CO)C(=O)N[C@@H](Cc1ccc(NC(=O)[C@@H]2CC(=O)NC(=O)N2)cc1)C(=O)N[C@H](Cc1ccc(CNC(N)=O)cc1)C(=O)N[C@@H](CC(C)C)C(=O)N[C@@H](CCCCNC(C)C)C(=O)N1CCC[C@H]1C(=O)N[C@@H](C)CO | – | 8.26 | 0.631 | Inhibition [5]: >80%
CC(=O)N[C@H](Cc1ccc2ccccc2c1)C(=O)N[C@H](Cc1ccc(Cl)cc1)C(=O)N[C@H](Cc1cccnc1)C(=O)N[C@@H](CO)C(=O)N[C@@H](Cc1ccc(NC(=O)[C@@H]2CC(=O)NC(=O)N2)cc1)C(=O)N[C@H](Cc1ccc(NC(N)=O)cc1)C(=O)N[C@@H](CC(C)C)C(=O)N[C@@H](CCCCNC(C)C)C(=O)N1CCC[C@H]1C(=O)N[C@H](C)CO | – | – | – | Inhibition [5]: >80%
CNC(=O)Nc1ccc(C[C@H](NC(=O)[C@H](CO)NC(=O)[C@@H](Cc2cccnc2)NC(=O)[C@@H](Cc2ccc(Cl)cc2)NC(=O)[C@@H](Cc2ccc3ccccc3c2)NC(C)=O)C(=O)N[C@H](Cc2ccc(NC(=O)NC)cc2)C(=O)N[C@@H](CC(C)C)C(=O)N[C@@H](CCCCNC(C)C)C(=O)N2CCC[C@H]2C(=O)N[C@H](C)C(N)=O)cc1 (Ac-[d2Nal][dPhe(4-Cl)][d3Pal]S[Phe(4-NH2)]([CO-NHMe])[dPhe(4-NH2)]([CO-NHMe])L[Lys(iPr)]P[dA]-NH2) | – | – | – | Inhibition [4]: >80%
CC(=O)Nc1ccc(C[C@@H](NC(=O)[C@H](Cc2ccc(CNC(=O)[C@@H]3CC(=O)NC(=O)N3)cc2)NC(=O)[C@H](CO)NC(=O)[C@@H](Cc2cccnc2)NC(=O)[C@@H](Cc2ccc(Cl)cc2)NC(=O)[C@@H](Cc2ccc3ccccc3c2)NC(C)=O)C(=O)N[C@@H](CC(C)C)C(=O)N[C@@H](CCCCNC(C)C)C(=O)N2CCC[C@H]2C(=O)N[C@H](C)C(N)=O)cc1 | >80 | – | – | –
CCNC(=O)[C@@H]1CCCN1C(=O)[C@H](CCCCNC(C)C)NC(=O)[C@H](CC(C)C)NC(=O)[C@@H](Cc1ccc(CNC(N)=O)cc1)NC(=O)[C@H](Cc1ccc(NC(=O)[C@@H]2CC(=O)NC(=O)N2)cc1)NC(=O)[C@H](CO)NC(=O)[C@@H](Cc1cccnc1)NC(=O)[C@@H](Cc1ccc(Cl)cc1)NC(=O)[C@@H](Cc1ccc2ccccc2c1)NC(C)=O | – | – | – | Inhibition [4]: >80%
CC(=O)Nc1ccc(C[C@@H](NC(=O)[C@H](Cc2ccc(NC(=O)[C@H]3CNC(=O)N3)cc2)NC(=O)[C@H](CO)NC(=O)[C@@H](Cc2cccnc2)NC(=O)[C@@H](Cc2ccc(Cl)cc2)NC(=O)[C@@H](Cc2ccc3ccccc3c2)NC(C)=O)C(=O)N[C@@H](CC(C)C)C(=O)N[C@@H](CCCCNC(C)C)C(=O)N2CCC[C@H]2C(=O)N[C@H](C)C(N)=O)cc1 | – | 7.97 | – | Inhibition [4]: >80%
CC(=O)NCc1ccc(C[C@@H](NC(=O)[C@H](Cc2ccc(NC(=O)[C@H]3CC(=O)NC(=O)N3)cc2)NC(=O)[C@H](CO)NC(=O)[C@@H](Cc2cccnc2)NC(=O)[C@@H](Cc2ccc(Cl)cc2)NC(=O)[C@@H](Cc2ccc3ccccc3c2)NC(C)=O)C(=O)N[C@@H](CC(C)C)C(=O)N[C@@H](CCCCNC(C)C)C(=O)N2CCC[C@H]2C(=O)N[C@H](C)C(N)=O)cc1 | >80 | – | – | –
CC(=O)N[C@H](Cc1ccc2ccccc2c1)C(=O)N[C@H](Cc1ccc(Cl)cc1)C(=O)N[C@H](Cc1cccnc1)C(=O)N[C@@H](CO)C(=O)N[C@@H](Cc1ccc(NC(=O)[C@@H]2CC(=O)NC(=O)N2)cc1)C(=O)N[C@H](Cc1ccc(NC(N)=O)cc1)C(=O)N[C@@H](CC(C)C)C(=O)N[C@@H](CCCCNC(C)C)C(=O)N1CCC[C@H]1C(=O)N[C@@H](C)CO | >80 | – | – | –
CC(=O)Nc1ccc(C[C@@H](NC(=O)[C@H](Cc2ccc(NC(=O)C(NC(N)=O)NC(N)=O)cc2)NC(=O)[C@H](CO)NC(=O)[C@@H](Cc2cccnc2)NC(=O)[C@@H](Cc2ccc(Cl)cc2)NC(=O)[C@@H](Cc2ccc3ccccc3c2)NC(C)=O)C(=O)N[C@@H](CC(C)C)C(=O)N[C@@H](CCCCNC(C)C)C(=O)N2CCC[C@H]2C(=O)N[C@H](C)C(N)=O)cc1 | – | 8.05 | – | Inhibition [4]: >80%
CC(=O)Nc1ccc(C[C@@H](NC(=O)[C@H](Cc2ccc(NC(=O)[C@@H]3CC(=O)NC(=O)N3)cc2)NC(=O)[C@H](CO)NC(=O)[C@@H](Cc2cccnc2)NC(=O)[C@@H](Cc2ccc(Cl)cc2)NC(=O)[C@@H](Cc2ccc3ccccc3c2)NC(C)=O)C(=O)N[C@@H](CC(C)C)C(=O)N[C@@H](CCCCNC(C)C)C(=O)N2CCC[C@H]2C(=O)N[C@H](C)C(N)=O)cc1 | – | 8.37 | 1.26 | HR [6]: 54%; Inhibition [5]: >80%
CCNC(=O)[C@@H]1CCCN1C(=O)[C@H](CCCCNC(C)C)NC(=O)[C@H](CC(C)C)NC(=O)[C@@H](Cc1ccc(NC(N)=O)cc1)NC(=O)[C@H](Cc1ccc(NC(=O)[C@@H]2CC(=O)NC(=O)N2)cc1)NC(=O)[C@H](CO)NC(=O)[C@@H](Cc1cccnc1)NC(=O)[C@@H](Cc1ccc(Cl)cc1)NC(=O)[C@@H](Cc1ccc2ccccc2c1)NC(C)=O | >80 | – | – | –
CC(=O)NCc1ccc(C[C@@H](NC(=O)[C@H](Cc2ccc(NC(=O)[C@@H]3CC(=O)NC(=O)N3)cc2)NC(=O)[C@H](CO)NC(=O)[C@@H](Cc2cccnc2)NC(=O)[C@@H](Cc2ccc(Cl)cc2)NC(=O)[C@@H](Cc2ccc3ccccc3c2)NC(C)=O)C(=O)N[C@@H](CC(C)C)C(=O)N[C@@H](CCCCNC(C)C)C(=O)N2CCC[C@H]2C(=O)N[C@H](C)C(N)=O)cc1 | >80 | – | – | –
CC(=O)Nc1ccc(C[C@H](NC(=O)[C@H](CO)NC(=O)[C@@H](Cc2cccnc2)NC(=O)[C@@H](Cc2ccc(Cl)cc2)NC(=O)[C@@H](Cc2ccc3ccccc3c2)NC(C)=O)C(=O)N[C@H](Cc2ccc(NC(N)=O)cc2)C(=O)N[C@@H](CC(C)C)C(=O)N[C@@H](CCCCNC(C)C)C(=O)N2CCC[C@H]2C(=O)N[C@H](C)C(N)=O)cc1 (Ac-[d2Nal][dPhe(4-Cl)][d3Pal]S[Phe(4-NH2)](Ac)[dPhe(4-NHCONH2)]L[Lys(iPr)]P[dA]-NH2) | >80 | 8.21 | 0.501 | –
CC(=O)Nc1ccc(C[C@@H](NC(=O)[C@H](Cc2ccc(NC(=O)[C@H]3CC(=O)NC(=O)N3)cc2)NC(=O)[C@H](CO)NC(=O)[C@@H](Cc2cccnc2)NC(=O)[C@@H](Cc2ccc(Cl)cc2)NC(=O)[C@@H](Cc2ccc3ccccc3c2)NC(C)=O)C(=O)N[C@@H](CC(C)C)C(=O)N[C@@H](CCCCNC(C)C)C(=O)N2CCC[C@H]2C(=O)N[C@H](C)C(N)=O)cc1 | >80 | 8.07 | 1 | –
CC(=O)N[C@H](Cc1ccc2ccccc2c1)C(=O)N[C@H](Cc1ccc(Cl)cc1)C(=O)N[C@H](Cc1cccnc1)C(=O)N[C@@H](CO)C(=O)N[C@@H](Cc1ccc(NC(=O)[C@@H]2CC(=O)NC(=O)N2)cc1)C(=O)N[C@H](Cc1ccc(CNC(N)=O)cc1)C(=O)N[C@@H](CC(C)C)C(=O)N[C@@H](CCCCNC(C)C)C(=O)N1CCC[C@H]1C(=O)N[C@H](C)CO | – | 8.11 | 1 | Inhibition [5]: >80%

Source: ChEMBL document CHEMBL1134340, “GnRH antagonists: a new generation of long acting analogues incorporating p-ureido-phenylalanines at positions 5 and 6” (J Med Chem, 2001)
